# Laboratory results: ChEMBL document CHEMBL4043283, “Discovery and Preclinical Development of IIIM-290, an Orally Active Potent Cyclin-Dependent Kinase Inhibitor” (J Med Chem, 2018)
# Tests used:
# [1] = molecular target: Citron Rho-interacting kinase (Homo sapiens) (UniProt O14578); assay: Inhibition of partial length wild type human CIT expressed in bacterial expression system at 0.5 uM by KINOMEscan method relative to control
# Summary of the method: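 Competition binding screen (KINOMEscan) at 0.5 μM; primary binding read out as % of control, lower values indicating stronger interaction.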
# [2] = Apparent permeability across apical to basolateral side in human Caco2 cells after 90 mins by LC-MS/MS analysis; assay type: ADME, cell-based; details: Caco-2
# Summary of the method: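 Caco-2 monolayers were grown for 21 days. Test compound in HBSS containing 10 mM HEPES was added to the apical chamber, and samples were taken from both the apical and basolateral chambers.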
# [3] = Half life in dog liver S9 fraction preincubated for 5 mins followed by NADPH addition measured after 30 mins by LC-MS/MS analysis; assay type: ADME, tissue-based, Canis lupus familiaris
# Citron Rho-interacting kinase (Homo sapiens), sequence (O14578 whole entry): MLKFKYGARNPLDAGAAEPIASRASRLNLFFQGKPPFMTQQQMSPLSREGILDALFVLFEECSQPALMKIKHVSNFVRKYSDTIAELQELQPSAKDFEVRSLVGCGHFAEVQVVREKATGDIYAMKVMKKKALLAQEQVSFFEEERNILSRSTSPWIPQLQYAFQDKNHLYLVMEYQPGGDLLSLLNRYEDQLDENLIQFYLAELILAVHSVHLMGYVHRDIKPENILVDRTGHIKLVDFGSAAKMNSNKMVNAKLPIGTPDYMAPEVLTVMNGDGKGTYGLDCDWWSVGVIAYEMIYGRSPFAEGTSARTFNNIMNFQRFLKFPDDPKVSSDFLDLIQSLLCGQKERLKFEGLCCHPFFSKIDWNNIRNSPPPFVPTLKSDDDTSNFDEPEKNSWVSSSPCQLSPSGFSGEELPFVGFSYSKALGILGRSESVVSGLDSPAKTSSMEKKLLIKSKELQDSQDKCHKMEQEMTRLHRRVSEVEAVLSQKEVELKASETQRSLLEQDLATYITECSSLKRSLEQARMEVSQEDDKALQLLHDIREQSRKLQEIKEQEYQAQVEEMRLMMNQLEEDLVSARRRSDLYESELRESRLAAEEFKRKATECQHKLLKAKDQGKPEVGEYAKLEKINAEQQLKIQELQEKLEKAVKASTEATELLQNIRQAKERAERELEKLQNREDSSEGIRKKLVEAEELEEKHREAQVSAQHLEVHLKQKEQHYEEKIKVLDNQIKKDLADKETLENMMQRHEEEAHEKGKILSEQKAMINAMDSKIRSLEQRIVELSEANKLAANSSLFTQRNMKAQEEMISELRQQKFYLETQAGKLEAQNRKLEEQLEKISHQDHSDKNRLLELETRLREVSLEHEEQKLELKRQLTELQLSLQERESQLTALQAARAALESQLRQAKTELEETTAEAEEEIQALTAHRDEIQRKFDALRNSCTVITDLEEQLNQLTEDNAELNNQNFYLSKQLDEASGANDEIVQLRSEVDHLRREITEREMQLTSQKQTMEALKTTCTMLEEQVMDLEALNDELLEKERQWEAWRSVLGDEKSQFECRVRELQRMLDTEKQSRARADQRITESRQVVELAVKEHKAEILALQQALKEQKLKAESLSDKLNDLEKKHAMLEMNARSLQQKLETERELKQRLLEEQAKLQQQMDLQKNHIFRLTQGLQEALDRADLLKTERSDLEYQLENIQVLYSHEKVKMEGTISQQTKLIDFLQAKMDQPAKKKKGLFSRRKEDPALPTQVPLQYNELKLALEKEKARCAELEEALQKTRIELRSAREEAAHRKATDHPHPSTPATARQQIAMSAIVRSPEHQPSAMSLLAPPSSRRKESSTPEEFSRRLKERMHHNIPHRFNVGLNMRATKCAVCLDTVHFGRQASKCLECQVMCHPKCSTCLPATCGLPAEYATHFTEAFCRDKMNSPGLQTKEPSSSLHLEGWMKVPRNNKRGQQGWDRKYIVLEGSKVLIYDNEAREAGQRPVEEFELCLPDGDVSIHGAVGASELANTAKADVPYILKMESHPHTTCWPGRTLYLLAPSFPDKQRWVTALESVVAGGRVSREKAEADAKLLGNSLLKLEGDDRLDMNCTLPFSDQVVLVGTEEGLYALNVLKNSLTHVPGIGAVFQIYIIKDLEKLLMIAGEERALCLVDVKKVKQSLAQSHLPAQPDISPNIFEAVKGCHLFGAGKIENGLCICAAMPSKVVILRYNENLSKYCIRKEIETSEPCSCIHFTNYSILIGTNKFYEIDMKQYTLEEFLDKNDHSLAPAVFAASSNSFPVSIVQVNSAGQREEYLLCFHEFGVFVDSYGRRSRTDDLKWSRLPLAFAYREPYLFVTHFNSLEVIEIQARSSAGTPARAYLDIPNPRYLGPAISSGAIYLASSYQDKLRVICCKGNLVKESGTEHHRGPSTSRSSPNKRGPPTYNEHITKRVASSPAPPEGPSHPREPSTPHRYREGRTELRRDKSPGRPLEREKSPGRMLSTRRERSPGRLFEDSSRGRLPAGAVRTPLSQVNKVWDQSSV
smiles,measurement,setting,value
CN1CC[C@H](c2c(O)cc(O)c3c(=O)cc(/C=C/c4c(Cl)cccc4Cl)oc23)[C@H](O)C1,inhibition,[1],> 98%
same,Papp A→B at 1.5 h,[2],2.1 ×10⁻⁶ cm/s
same,half-life,[3],1.95 h
